Laboratory results as given in PMC9273292 (Journal of Ethnopharmacology, 2022).

How the values were obtained:
[1] = system: HCoV-OC43; assay: Cytopathic effect; format: cell-based, human coronavirus OC43; settings: 100 TCID50, 72 hpi, two-fold serial dilutions
How it was run: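 Confluent cell monolayers are infected with 100 TCID50 HCoV-OC43 (titre by Reed-Muench) and given two-fold serial dilutions of test compound. At 72 hpi, CPE (lysis, rounding, vacuolization) is scored by phase-contrast microscopy; absence of CPE is taken as activity. Remdesivir is the positive control.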

[2] = system: Mpro; settings: SARS-CoV-2 model; ref Alhadrami et al., 2021; cited from earlier work
[3] = molecular target: recombinant SARS-CoV-2 PLpro (Severe acute respiratory syndrome coronavirus 2, UniProt P0DTD1); assay: PLpro inhibition assay; format: biochemical
[4] = system: HCoV-OC43; assay: Antibody-based EC50 assay; format: cell-based, human coronavirus OC43; settings: CC50/EC50, HRT-18 cells
How it was run: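 HRT-18 cells (RPMI 1640, 10% FBS, 37 °C, 5% CO2) infected with HCoV-OC43 and treated with test compound. Viral nucleocapsid is detected with an anti-OC43 nucleocapsid antibody. Run in triplicate. EC50 comes from a four-parameter log(inhibitor) vs response fit of mean values. SI = CC50/EC50.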

[5] = system: HCoV-OC43; assay: Immunofluorescence analysis of HCoV-OC43 nucleocapsid in infected HRT-18 cells; format: cell-based, human coronavirus OC43; settings: 4 μM, 48 hpi
[6] = system: HCoV-OC43; assay: Transmission electron microscopy of infected HRT-18 cells; format: cell-based, human coronavirus OC43; settings: 4 μM, 48 hpi
How it was run: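 HRT-18 monolayers are inoculated with 100 TCID50 HCoV-OC43 for 2 h at 37 °C. Inoculum is then replaced by RPMI 1640 with 2% FBS containing test compound or DMSO. At 48 hpi, virus particles are examined by negative staining under transmission electron microscopy.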

[7] = system: Mpro; settings: cited from earlier work
[8] = CCK-8 cytotoxicity assay; format: cell-based; settings: human, HRT-18 cells
How it was run: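 Viability of HRT-18 cells is read by CCK-8 per the kit protocol. Cells are kept in RPMI 1640 with 10% FBS, sodium pyruvate, NEAA and 0.025M HEPES at 37 °C, 5% CO2. Run in triplicate. CC50 comes from a four-parameter log(inhibitor) vs response fit of mean values.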

[9] = molecular target: SARS-CoV-2 Nsp14N7 methyltransferase (Severe acute respiratory syndrome coronavirus 2, UniProt P0DTD1); assay: Nsp14N7-MTase inhibition assay; format: biochemical

Structure (SMILES): C=C(C)[C@@H]1CC[C@]2(C(=O)O)CC[C@]3(C)[C@H](CC[C@@H]4[C@@]5(C)CC[C@H](O)C(C)(C)[C@@H]5CC[C@]43C)[C@@H]12 [Compound 1, betulinic acid]
- inhibition of CPE caused by HCoV-OC43 infection [1]: showed antiviral activity
- concentration inhibiting Mpro activity [2]: 14.55 µmol/L
- IC50 [3]: 2.03 µM
- Selective index (SI) [4]: 8.04
- fluorescence signal of virus particles (HCoV-OC43 nucleocapsid) [5]: substantially reduced the fluorescence signal of virus particles
- viral particles in infected cells under TEM [6]: no viral particles were detected
- concentration inhibiting Mpro activity by competitive inhibition [7]: 10 µmol/L
- CC50 [8]: 19.4 µM
- IC50 [9]: 1.12 µM

Structure (SMILES): O=C1C[C@@H](c2ccc(O)cc2)Oc2cc(O)cc(O)c21 [Compound 5, naringenin]
- inhibition of CPE caused by HCoV-OC43 infection [1]: showed antiviral activity

Structure (SMILES): C[C@H]1[C@H](C)CC[C@]2(C)CC[C@]3(C)C(=CC[C@@H]4[C@@]5(C)CC[C@H](O)C(C)(C)[C@@H]5CC[C@]43C)[C@H]12 [Compound 2, α-amyrin]
- inhibition of CPE caused by HCoV-OC43 infection [1]: showed antiviral activity
- Selective index (SI) [4]: 6.03
- CC50 [8]: 24 µM

Structure (SMILES): O=c1c(O)c(-c2ccc(O)c(O)c2)oc2cc(O)cc(O)c12 [Compound 11, quercetin]
- inhibition of CPE caused by HCoV-OC43 infection [1]: showed antiviral activity
- Selective index (SI) [4]: 7.29
- CC50 [8]: 34 µM

Structure (SMILES): O=C1C[C@@H](c2ccc(O)c(O)c2)Oc2cc(O)cc(O)c21 [Compound 8, eriodictyol]
- inhibition of CPE caused by HCoV-OC43 infection [1]: showed antiviral activity
